Results filed as inconclusive are left out. Calls of active or inactive are those of the source.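 The calls were made as follows: active = compounds raising caspase signal whose fitted half-max concentration is within ten times the top valid dose; inconclusive = flat curve with moderate caspase rise, or unreliable fit; inactive = flat near zero, too weak, or opposite direction.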

In general, AC50 refers to the concentration giving half of the maximal activity seen.

The nature of assay [1]: caspase activation in Mcl1-dependent HMC1-8 cells, dose response, selectivity assay for A1 inhibitor project, cell-based, CaspaseGlo luminescence, dry powder (AID 488885). The note with it: HMC1-8 (Mcl1-dependent) caspase activation, CaspaseGlo luminescence, 4 h; at 150 µM (top of the series). Put shortly: (§1)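 Material: Low-A1 HMC 1-8 human cancer cells; Amount: 2500 cells per well; Detection: luminescence with CaspaseGlo reagent; Times: 4 h compound at 37 °C, 1 h reagent at room temperature; Buffer or medium: RPMI-1640, 10% FBS; Doses: test compound delivered to cells by pin transfer.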

For assay [2], the system named is HMC1-8 (Mcl1-dependent) caspase activation, CaspaseGlo luminescence, 4 h. The assay is described as above. A digest of the protocol:
as §1

Regarding `COc1cc(/C=C(/C#N)c2nc3ccccc3[nH]2)ccc1OCC(=O)Nc1ccccc1C(C)C`, the caspase activation in assay [1] was 13.5% (inactive).

With `Cc1ccc(Sc2c([N+](=O)[O-])c(=O)n(C)c3ccccc23)cc1`, the caspase activation in assay [1] was -9.5% (inactive).

As for `O=C(CCl)N=c1sccn1Cc1ccccc1Cl`, in assay [1], the caspase activation is -18.4% (inactive).

On to `C=C1[C@@H](C)[C@H]2[C@H](Cc3ccccc3)NC(=O)[C@]23[C@H](OC(C)=O)/C=C/[C@](C)(O)C(=O)[C@@H](C)C/C=C/[C@H]3[C@@H]1O`, for which, in assay [1], the caspase activation is -0.0184% (inactive).

On to `CC(=O)OC(C)(C)/C=C/C(=O)[C@](C)(O)C1[C@H](O)C[C@@]2(C)C3CC=C4C(C[C@H](O)C(=O)C4(C)C)[C@]3(C)C(=O)C[C@]12C` (stereo not given in full), for which the caspase activation in assay [1] is 17.2% (inactive).

Regarding `CC(C)(C)n1nc(-c2ccc(Cl)cc2)c2c(N)ncnc21`, the AC50 in assay [2] is 44.9 µM.

In the case of `O=C(Oc1cccc(/C=N/Nc2nc(Nc3ccccc3)nc(N3CCOCC3)n2)c1)c1ccco1`, in assay [1], the caspase activation is 3.81% (inactive).

For `C/C1=C/C(=O)O[C@@H]2C[C@@H](CC[C@H](C)/C=C\CC1)O[C@@](O)(C1CSC(=O)N1)C2` (stereo not given in full), in assay [1], the caspase activation is 3.84% (inactive).

For `C=C1[C@@H](C)[C@H]2[C@H](Cc3ccccc3)NC(=O)[C@]23OC(=O)/C=C\[C@H](O)CCC[C@@H](C)C/C=C/[C@H]3[C@@H]1O`, in assay [1], the caspase activation is 4.5% (inactive).

In the case of `Cn1c(=NC(=O)CCl)sc2ccccc21`, the caspase activation in assay [1] is -4.38% (inactive).

Values taken from PubChem BioAssay AID488885 (Broad Institute, 2010).
